# Data taken from ChEMBL document CHEMBL2380289, “Ligand based approach to L-type calcium channel by imidazo[2,1-b]thiazole-1,4-dihydropyridines: from heart activity to brain affinity” (J Med Chem, 2013).
# System: Ileum
# Experiment: Relaxant activity in potassium depolarized guinea pig ileum longitudinal smooth muscle assessed as inhibition of calcium-induced contraction
# Format: functional, tissue-based
# Conditions: Cavia porcellus
# Outline: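 K⁺-depolarized (80 mM) guinea pig ileum longitudinal smooth muscle is used. Calcium-induced contraction is measured with cumulative compound addition.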
row,Compound,IC50
1,COC(=O)C1=C(C)NC(C)=C(C(=O)OC)C1c1c(-c2ccncc2)nc2sc(C)cn12,9690 nM
2,COC(=O)C1=C(C)NC(C)=C(C(=O)OC)C1c1c(-c2ccsc2)nc2sccn12,2.3 nM

# System: not listed separately
# Experiment: Negative inotropic activity in guinea pig left atrium assessed as decrease in developed tension at 10^-4 M relative to control
# Format: functional, Cavia porcellus, Cardiac atrium
# Set-up: scale not given: the % may be the effect or the level left
# Conditions: not given
row,Compound,Activity
1,COC(=O)C1=C(C)NC(C)=C(C(=O)OC)C1c1c(-c2ccsc2)nc2sccn12,47%

# System: not listed separately
# Experiment: Negative chronotropic activity in guinea pig right atrium assessed as decrease in atrial rate at 5x10'-6 M relative to control
# Format: functional, Cavia porcellus, Cardiac atrium
# Set-up: scale not given: the % may be the effect or the level left
# Conditions: not given
row,Compound,Activity
1,COC(=O)C1=C(C)NC(C)=C(C(=O)OC)C1c1c(-c2ccsc2)nc2sccn12,87%

# Molecular target: not listed separately
# Experiment: Displacement of [3H]-PN200-110 from L-type calcium channel in Hartley guinea pig ventricular membrane […] after 90 mins
# Set-up: species or system Cavia porcellus
# Conditions: not given
Compound,IC50,Ki
COC(=O)C1=C(C)NC(C)=C(C(=O)OC)C1c1c(-c2ccsc2)nc2sccn12,2050 nM,740 nM

# Organism: Cavia porcellus
# Experiment: Displacement of [3H]-PN200-110 from L-type calcium channel in Hartley guinea pig atrial membrane at 100 uM after 90 mins relative to control
# Format: cell membranes
# Conditions: Cardiac atrium
row,Compound,%max
1,COC(=O)C1=C(C)NC(C)=C(C(=O)OC)C1c1c(-c2ccsc2)nc2sccn12,60%

# Molecular target: not listed separately
# Experiment: Displacement of [3H]-PN200-110 from L-type calcium channel in Hartley guinea pig atrial membrane after 90 mins
# Format: cell membranes, Cavia porcellus, Cardiac atrium
# Conditions: not given
# Outline: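 Guinea pig atrial membranes are labelled at the 1,4-DHP site with (+)-[5-methyl-3H]PN200-110 at 0.5 nM. Competitor is added over 0.001−100 μM from 10⁻² M DMSO stocks diluted in buffer. Results are given as IC50 and Ki, mean ± SEM. Student's t-test is applied with P<0.001.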
Compound,IC50,Ki
COC(=O)C1=C(C)NC(C)=C(C(=O)OC)C1c1c(-c2ccsc2)nc2sccn12,240 nM,52 nM

# System: not listed separately
# Experiment: Negative chronotropic activity in guinea pig right atrium assessed as decrease in atrial rate at 5x10'-5 M relative to control
# Format: functional, Cavia porcellus, Cardiac atrium
# Set-up: scale not given: the % may be the effect or the level left
# Conditions: not given
row,Compound,Activity
1,COC(=O)C1=C(C)NC(C)=C(C(=O)OC)C1c1c(-c2ccncc2)nc2sc(C)cn12,93%

# System: HEK293
# Experiment: Displacement of [3H]-PN200-110 from voltage-gated calcium channel subunit alpha Cav1.2a (unknown origin) expressed in HEK293 cells at 100 uM after 90 mins by liquid scintillation counting analysis relative to control
# Format: cell-based
# Conditions: Homo sapiens
row,Compound,%max
1,COC(=O)C1=C(C)NC(C)=C(C(=O)OC)C1c1c(-c2ccsc2)nc2sccn12,65%

# Organism: Cavia porcellus
# Experiment: Displacement of [3H]-PN200-110 from L-type calcium channel in Hartley guinea pig ventricular membrane […] after 90 mins relative to control
# Conditions: not given
row,Compound,%max
1,COC(=O)C1=C(C)NC(C)=C(C(=O)OC)C1c1c(-c2ccsc2)nc2sccn12,70%

# System: Aorta
# Experiment: Relaxant activity in potassium depolarized guinea pig aortic strips assessed as inhibition of calcium-induced contraction at 10^-4 M relative to control
# Format: functional, Cavia porcellus
# Set-up: scale not given: the % may be the effect or the level left
# Conditions: not given
# Outline: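 Guinea pig aortic strips and ileum longitudinal smooth muscle are depolarized with 80 mM K⁺. The read-out is percent inhibition of calcium-induced contraction. Aorta is tested at 10⁻⁴ M and ileum at 10⁻⁵ M.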
row,Compound,Activity
1,COC(=O)C1=C(C)NC(C)=C(C(=O)OC)C1c1c(-c2ccncc2)nc2sc(C)cn12,4%
2,COC(=O)C1=C(C)NC(C)=C(C(=O)OC)C1c1c(-c2ccsc2)nc2sccn12,11%

# System: not listed separately
# Experiment: Displacement of [3H]-PN200-110 from voltage-gated calcium channel subunit alpha Cav1.2a (unknown origin) expressed in HEK293 cells after 90 mins by liquid scintillation counting analysis
# Format: cell-based, Homo sapiens
# Conditions: not given
# Outline: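 Intact HEK-293 cells stably transfected with a rabbit Cav1.2a (α1c-a) plasmid are used. They are incubated with 0.5 nM (+)-[5-methyl-3H]PN200-110 plus competitor at 0.001−100 μM, from 10⁻² M DMSO stocks diluted in buffer. IC50 values are given as mean ± SEM.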
Compound,IC50,Ki
COC(=O)C1=C(C)NC(C)=C(C(=O)OC)C1c1c(-c2ccsc2)nc2sccn12,490 nM,150 nM

# System: Ileum
# Experiment: Relaxant activity in potassium depolarized guinea pig ileum longitudinal smooth muscle assessed as inhibition of calcium-induced contraction at 10^-7 M relative to control
# Format: functional, Cavia porcellus
# Set-up: scale not given: the % may be the effect or the level left
# Conditions: not given
row,Compound,Activity
1,COC(=O)C1=C(C)NC(C)=C(C(=O)OC)C1c1c(-c2ccsc2)nc2sccn12,85%

# System: not listed separately
# Experiment: Negative chronotropic activity in guinea pig right atrium assessed as decrease in atrial rate
# Format: functional, tissue-based
# Conditions: Cavia porcellus, Cardiac atrium
# Outline: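 Isolated guinea pig atria are used, with left atria driven at 1 Hz. Compounds are added cumulatively. EC50 is derived from log concentration−response curves by Litchfield–Wilcoxon probit analysis, n = 6−7. EC50 is not calculated when the maximal effect is below 50%.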
row,Compound,EC50
1,COC(=O)C1=C(C)NC(C)=C(C(=O)OC)C1c1c(-c2ccncc2)nc2sc(C)cn12,7490 nM
2,COC(=O)C1=C(C)NC(C)=C(C(=O)OC)C1c1c(-c2ccsc2)nc2sccn12,1060 nM

# System: Ileum
# Experiment: Relaxant activity in potassium depolarized guinea pig ileum longitudinal smooth muscle assessed as inhibition of calcium-induced contraction at 10^-4 M relative to control
# Format: functional, Cavia porcellus
# Set-up: scale not given: the % may be the effect or the level left
# Conditions: not given
row,Compound,Activity
1,COC(=O)C1=C(C)NC(C)=C(C(=O)OC)C1c1c(-c2ccncc2)nc2sc(C)cn12,97%

# Molecular target: not listed separately
# Experiment: Displacement of [3H]-PN200-110 from L-type calcium channel dihydropyridine binding site in Wistar rat cortex homogenate after 60 mins by liquid scintillation spectometric analysis
# Format: tissue-based
# Conditions: not given
# Outline: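 Competition binding on rat cortex homogenate with (+)-[5-methyl-3H]PN200-110. Compounds are dissolved in DMSO as 10⁻² M stocks and diluted in buffer. Six displacer concentrations are tested, each in triplicate. IC50 is obtained by −log probit analysis and Ki by the Prusoff method. Values are mean ± SEM of 3−5 separate experiments done in triplicate.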
Compound,IC50,Ki
COC(=O)C1=C(C)NC(C)=C(C(=O)OC)C1c1c(-c2ccsc2)nc2sccn12,1030 nM,740 nM

# System: not listed separately
# Experiment: Negative inotropic activity in guinea pig left atrium assessed as decrease in developed tension at 10^-6 M relative to control
# Format: functional, Cavia porcellus, Cardiac atrium
# Set-up: scale not given: the % may be the effect or the level left
# Conditions: not given
row,Compound,Activity
1,COC(=O)C1=C(C)NC(C)=C(C(=O)OC)C1c1c(-c2ccncc2)nc2sc(C)cn12,44%

# Organism: Rattus norvegicus
# Experiment: Displacement of [3H]-PN200-110 from L-type calcium channel dihydropyridine binding site in Wistar rat cortex homogenate at 100 uM after 60 mins by liquid scintillation spectometric analysis relative to control
# Format: tissue-based
# Conditions: not given
# Outline: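 Binding on rat cortex homogenate using (+)-[5-methyl-3H]PN200-110. The read-out is percent of maximal radioligand displacement at 100 μM test compound. Compounds are made up as 10⁻² M DMSO stocks and diluted in buffer. Values are from 3−5 separate experiments done in triplicate.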
row,Compound,%max
1,COC(=O)C1=C(C)NC(C)=C(C(=O)OC)C1c1c(-c2ccsc2)nc2sccn12,53%
